From ChEMBL document CHEMBL1926616, “Design, synthesis and biological evaluation of novel glycosylated diphyllin derivatives as topoisomerase II inhibitors” (Eur J Med Chem, 2012)
Activity calls are given as the source filed them. The rule behind the calls is not given here.

Tests used:
[1] = tested on: HCT-116; test: Cytotoxicity against human HCT116 cells after 72 hrs by sulforhodamine B and MTT assay; type: functional, cell-based; conditions: HCT-116, 72 h
Procedure, shortened: (§1)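 Log-phase cells were plated overnight and exposed for 72 h to a 5-concentration gradient, in triplicate wells. SRB arm: 10% cold TCA fixation for 1 h at 4 °C, 4 mg/ml SRB in 1% acetic acid for 15 min, dye dissolved in 10 mM Tris-HCl, read at 520 nm. MTT arm: 5 mg/mL MTT for 4 h at 37 °C, SDS-isobutanol-HCl solubilisation for 12–20 h, read at 570 nm. IC50 by Logit method from at least 3 independent tests.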

[2] = tested on: MCF7; test: Cytotoxicity against human MCF7 cells after 72 hrs by sulforhodamine B and MTT assay; type: functional, cell-based; conditions: MCF7, 72 h; procedure, shortened: as §1
[3] = tested on: KB; test: Cytotoxicity against human KB cells after 72 hrs by sulforhodamine B and MTT assay; type: functional, cell-based; procedure, shortened: as §1
[4] = tested on: KB; test: Cytotoxicity against vincristine-selected multi drug-resistant human KB cells after 72 hrs by sulforhodamine B and MTT assay; type: functional, cell-based
Procedure, shortened: (§2)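 Log-phase cells were seeded, preincubated (overnight for SRB, 24 h for MTT), then given a five-concentration gradient in triplicate wells for 72 h. For MTT, reagent was added for 4 h at 37 °C, solubilized in SDS-isobutanol-HCl for 12-20 h, and read at 570 nm. IC50 was derived by the Logit method from at least 3 independent tests.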

[5] = tested on: K562; test: Cytotoxicity against human K562 cells after 72 hrs by sulforhodamine B and MTT assay; type: functional, cell-based; conditions: K562, 72 h; procedure, shortened: as §2
[6] = tested on: K562; test: Cytotoxicity against adriamycin-selected multi drug-resistant human K562 cells after 72 hrs by sulforhodamine B and MTT assay; type: functional, cell-based; conditions: K562, 72 h; procedure, shortened: as §2
[7] = tested on: KB; test: Resistance index, ratio of IC50 for vincristine-selected multi drug-resistant human KB cells to IC50 for human KB cells; type: functional
Procedure, shortened: (§3)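 Resistance factor is the IC50 in the resistant line divided by the IC50 in the parental line. Both IC50s come from 72 h SRB/MTT growth-inhibition assays, derived by the Logit method from at least 3 independent tests.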

[8] = tested on: K562; test: Resistance index, ratio of IC50 for adriamycin-selected multi drug-resistant human K562 cells to IC50 for human K562 cells; type: functional; procedure, shortened: as §3
[9] = biological target: DNA topoisomerase 2-alpha (Homo sapiens) (UniProt P11388); test: Inhibition of human topoisomerase 2-mediated decatenation of kinetoplast DNA at 100 uM after 15 mins by agarose gel electrophoresis
Chain of DNA topoisomerase 2-alpha (Homo sapiens) (P11388 whole entry): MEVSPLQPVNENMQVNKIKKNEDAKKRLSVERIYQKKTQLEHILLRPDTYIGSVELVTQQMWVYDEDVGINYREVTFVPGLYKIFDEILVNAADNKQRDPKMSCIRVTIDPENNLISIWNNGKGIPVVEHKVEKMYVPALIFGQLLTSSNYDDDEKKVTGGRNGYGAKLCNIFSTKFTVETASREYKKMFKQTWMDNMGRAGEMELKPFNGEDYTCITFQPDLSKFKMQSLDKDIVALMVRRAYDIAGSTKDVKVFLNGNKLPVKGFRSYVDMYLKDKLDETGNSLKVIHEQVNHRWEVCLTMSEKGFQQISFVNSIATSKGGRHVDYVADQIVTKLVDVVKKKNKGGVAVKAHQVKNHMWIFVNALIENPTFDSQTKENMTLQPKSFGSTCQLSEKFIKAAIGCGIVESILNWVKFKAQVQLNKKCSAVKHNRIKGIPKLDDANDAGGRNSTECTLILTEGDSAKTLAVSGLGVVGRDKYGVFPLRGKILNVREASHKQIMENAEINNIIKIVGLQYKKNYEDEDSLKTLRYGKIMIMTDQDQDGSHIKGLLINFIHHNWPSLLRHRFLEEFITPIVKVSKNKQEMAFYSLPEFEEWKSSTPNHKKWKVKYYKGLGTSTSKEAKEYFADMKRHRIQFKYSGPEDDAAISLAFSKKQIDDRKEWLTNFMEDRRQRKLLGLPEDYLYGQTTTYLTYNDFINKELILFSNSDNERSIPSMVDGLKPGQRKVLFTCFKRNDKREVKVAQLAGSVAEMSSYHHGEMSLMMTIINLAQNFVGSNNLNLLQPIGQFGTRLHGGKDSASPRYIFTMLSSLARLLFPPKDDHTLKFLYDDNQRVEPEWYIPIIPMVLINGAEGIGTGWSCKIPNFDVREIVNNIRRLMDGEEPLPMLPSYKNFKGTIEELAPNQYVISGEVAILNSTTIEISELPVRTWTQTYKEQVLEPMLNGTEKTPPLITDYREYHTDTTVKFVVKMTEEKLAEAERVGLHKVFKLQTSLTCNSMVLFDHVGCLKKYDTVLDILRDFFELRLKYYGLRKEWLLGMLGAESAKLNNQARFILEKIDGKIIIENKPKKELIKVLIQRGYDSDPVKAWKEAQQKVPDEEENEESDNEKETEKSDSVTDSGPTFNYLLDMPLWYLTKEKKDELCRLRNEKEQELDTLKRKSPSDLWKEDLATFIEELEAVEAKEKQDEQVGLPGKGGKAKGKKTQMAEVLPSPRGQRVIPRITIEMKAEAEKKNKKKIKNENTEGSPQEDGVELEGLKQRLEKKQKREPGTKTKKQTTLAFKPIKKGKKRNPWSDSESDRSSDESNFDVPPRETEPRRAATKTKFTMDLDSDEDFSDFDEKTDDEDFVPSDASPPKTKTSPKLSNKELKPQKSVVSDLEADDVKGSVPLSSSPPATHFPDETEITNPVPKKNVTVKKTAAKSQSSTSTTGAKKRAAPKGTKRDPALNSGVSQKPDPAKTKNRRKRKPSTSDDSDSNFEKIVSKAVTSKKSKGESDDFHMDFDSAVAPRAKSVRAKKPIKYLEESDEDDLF
Procedure, shortened: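 ATP-dependent kDNA decatenation by 1 unit Topo II in 50 mM Tris-HCl pH 7.7, 50 mM KCl, 5 mM MgCl2, 1 mM ATP, 0.5 mM DTT, 0.5 mM EDTA and BSA, run for 15 min at 37 °C. Stopped with 10% SDS, then run on 1% agarose in TAE at 4 V/cm for 1 h and stained with ethidium bromide.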

[10] = tested on: HL-60; test: Cell cycle arrest in human HL60 cells assessed as accumulation at G0/G1 phase at 1 uM after 24 hrs using propidium iodide stain by FACS-flow cytometry (reference value: 39%); type: functional
[11] = tested on: HL-60; test: Cell cycle arrest in human HL60 cells assessed as accumulation at G0/G1 phase at 10 uM after 24 hrs using propidium iodide stain by FACS-flow cytometry (reference value: 39%); type: functional
[12] = tested on: HL-60; test: Cell cycle arrest in human HL60 cells assessed as accumulation at S phase at 1 uM after 24 hrs using propidium iodide stain by FACS-flow cytometry (reference value: 38.4%); type: functional
[13] = tested on: HL-60; test: Cell cycle arrest in human HL60 cells assessed as accumulation at S phase at 10 uM after 24 hrs using propidium iodide stain by FACS-flow cytometry (reference value: 38.4%); type: functional
[14] = tested on: HL-60; test: Cell cycle arrest in human HL60 cells assessed as accumulation at G2/M phase at 1 uM after 24 hrs using propidium iodide stain by FACS-flow cytometry (reference value: 22.6%); type: functional
[15] = tested on: HL-60; test: Cell cycle arrest in human HL60 cells assessed as accumulation at G2/M phase at 10 uM after 24 hrs using propidium iodide stain by FACS-flow cytometry (reference value: 22.6%); type: functional
[16] = tested on: HL-60; test: Induction of apoptosis in human HL60 cells assessed as DNA fragmentation at 10 uM after 36 hrs by gel electrophoresis; type: functional, cell-based
Procedure, shortened: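 HL-60 cells were seeded and exposed to compound for 36 h. Harvested cells were lysed with an equal volume of 1.2% SDS, and the fragmented DNA was extracted and resolved by gel electrophoresis.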

[17] = tested on: HCT-116; test: Cell cycle arrest in human HCT116 cells assessed as accumulation at G0/G1 phase at 1 to 10 uM after 24 hrs using propidium iodide stain by FACS-flow cytometry; type: functional, cell-based
[18] = tested on: HCT-116; test: Cell cycle arrest in human HCT116 cells assessed as accumulation at G2/M phase at 1 to 10 uM after 24 hrs using propidium iodide stain by FACS-flow cytometry; type: functional, cell-based
[19] = tested on: HL-60; test: Cell cycle arrest in human HL60 cells assessed as accumulation at G0/G1 phase at 1 to 10 uM using propidium iodide stain by FACS-flow cytometry; type: functional, cell-based; conditions: TDE = time-dependent effect
[20] = tested on: HL-60; test: Cell cycle arrest in human HL60 cells assessed as accumulation at G2/M phase at 1 to 10 uM using propidium iodide stain by FACS-flow cytometry; type: functional, cell-based; conditions: TDE = time-dependent effect
[21] = tested on: HL-60; test: Cell cycle arrest in human HL60 cells assessed as accumulation at G0/G1 phase after 24 hrs using propidium iodide stain by FACS-flow cytometry; type: functional, cell-based
[22] = tested on: HL-60; test: Cell cycle arrest in human HL60 cells assessed as accumulation at G2/M phase after 24 hrs using propidium iodide stain by FACS-flow cytometry; type: functional, cell-based
[23] = tested on: HCT-116; test: Cell cycle arrest in human HCT116 cells assessed as accumulation at G0/G1 phase at 1 to 10 uM using propidium iodide stain by FACS-flow cytometry; type: functional, cell-based; conditions: TDE = time-dependent effect
[24] = tested on: HCT-116; test: Cell cycle arrest in human HCT116 cells assessed as accumulation at G2/M phase at 1 to 10 uM using propidium iodide stain by FACS-flow cytometry; type: functional, cell-based; conditions: TDE = time-dependent effect
[25] = tested on: HCT-116; test: Cell cycle arrest in human HCT116 cells assessed as accumulation at G0/G1 phase after 24 hrs using propidium iodide stain by FACS-flow cytometry; type: functional, cell-based
[26] = tested on: HCT-116; test: Cell cycle arrest in human HCT116 cells assessed as accumulation at G2/M phase after 24 hrs using propidium iodide stain by FACS-flow cytometry; type: functional, cell-based

| SMILES | IC50 [1] [nM] | IC50 [2] [nM] | IC50 [3] [nM] | IC50 [4] [nM] | IC50 [5] [nM] | IC50 [6] [nM] | Ratio IC50 [7] | Ratio IC50 [8] | inhibition [9] | Activity [10] [%] | Activity [11] [%] | Activity [12] [%] | Activity [13] [%] | Activity [14] [%] | Activity [15] [%] | Activity [16] | Activity [17] | Activity [18] | Activity [19] | Activity [20] | other results |
| --- | --- | --- | --- | --- | --- | --- | --- | --- | --- | --- | --- | --- | --- | --- | --- | --- | --- | --- | --- | --- | --- |
| COc1cc2c(O[C@@H]3O[C@H](C)[C@@H](O)[C@H](O)[C@H]3O)c3c(c(-c4ccc5c(c4)OCO5)c2cc1OC)C(=O)OC3 [PATENTIFLORIN A] | 990 | 440 | 93 | 573 | 1430 | 16100 | 6.2 | 11.3 | inactive | 45.9 | 54.4 | 38 | 22.8 | 16.1 | 22.8 | Active | Active | Active | tde | tde | Activity [21]: Dose-dependent effect; Activity [22]: Dose-dependent effect; Activity [23]: tde; Activity [24]: tde; Activity [25]: Dose-dependent effect; Activity [26]: Dose-dependent effect |
| COc1cc2c(O[C@@H]3O[C@@H]4CO[C@@H](C)O[C@H]4[C@H](O)[C@H]3O)c3c(c(-c4ccc5c(c4)OCO5)c2cc1OC)C(=O)OC3 | 8 | 4 | 3 | 76 | 44 | 853 | 25.3 | 19.4 | Active | 53.6 | 56.2 | 23.4 | 19.2 | 22.9 | 24.6 | Active | Active | Active | tde | tde | Activity [21]: Dose-dependent effect; Activity [22]: Dose-dependent effect; Activity [23]: tde; Activity [24]: tde; Activity [25]: Dose-dependent effect; Activity [26]: Dose-dependent effect |
